Test results published in ChEMBL document CHEMBL3091343, “Nicotinamide phosphoribosyltransferase inhibitors, design, preparation, and structure-activity relationship” (J Med Chem, 2013).

Experiments:
A2780 [1] = experiment: Cytotoxicity against human A2780 cells assessed as growth inhibition after 72 hrs by WST-1 assay; type: functional, cell-based; settings: A2780, 72 h
MCF7 [2] = experiment: Cytotoxicity against human MCF-7 cells assessed as growth inhibition after 72 hrs by WST-1 assay; type: functional, cell-based; settings: MCF7, 72 h
[3] = target: Nicotinamide phosphoribosyltransferase (Homo sapiens, UniProt P43490); experiment: Inhibition of NAMPT in human HepG2 cells using [14C]-nicotinamide/PRPP as substrate assessed as formation of [14C]-nicotinamide mononucleotide after 1 hr by liquid scintillation counting analysis; type: cell-based
Nicotinamide phosphoribosyltransferase, sequence (P43490 whole entry): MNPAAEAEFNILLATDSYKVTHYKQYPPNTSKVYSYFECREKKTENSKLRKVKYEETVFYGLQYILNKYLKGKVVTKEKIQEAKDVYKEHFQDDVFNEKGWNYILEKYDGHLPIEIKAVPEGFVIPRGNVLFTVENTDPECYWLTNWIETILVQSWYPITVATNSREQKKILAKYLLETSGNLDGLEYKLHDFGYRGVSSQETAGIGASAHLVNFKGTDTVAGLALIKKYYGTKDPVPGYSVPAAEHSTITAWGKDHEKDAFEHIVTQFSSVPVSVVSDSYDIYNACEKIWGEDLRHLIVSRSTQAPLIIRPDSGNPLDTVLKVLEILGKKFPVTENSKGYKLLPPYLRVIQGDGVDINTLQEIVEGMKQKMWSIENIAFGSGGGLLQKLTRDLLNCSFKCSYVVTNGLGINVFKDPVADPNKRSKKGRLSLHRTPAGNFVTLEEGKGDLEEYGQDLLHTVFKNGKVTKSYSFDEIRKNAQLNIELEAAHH

[4] = Cmax in NMRI mouse at 20 mg/kg, iv; type: ADME, organism-based; design: dose 20 mg/kg, route intravenous; settings: in vivo
Summary of the method: (§1)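 Mouse PK after a single i.v. dose. Plasma proteins were precipitated with acetonitrile containing internal standard (3:1 v/v). Samples were analysed by UPLC-MS/MS on a C18 column at 40°C with an acetonitrile–0.05% formic acid gradient, using positive electrospray MRM. Parameters were derived by non-compartmental analysis.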

Mus musculus = experiment: Toxicity in human A2780 cells xenografted NMRI/nude mouse containing small tumors assessed as effect on body weight at 15 mg/kg, ip bid administered for 5 days measured at day 14 relative to vehicle-treated control; type: organism-based; design: dose 15 mg/kg, route intraperitoneal; settings: in vivo, 120 h
HCT-116 [5] = experiment: Cytotoxicity against APO866-resistant human HCT116 cells assessed as growth inhibition after 72 hrs by WST-1 assay; type: functional, cell-based; settings: HCT-116, 72 h
[6] = Toxicity in ip dosed NMRI mouse assessed as blood cell count administered as bid for 5 days; type: organism-based; settings: in vivo
A2780 [7] = experiment: cells; settings: Homo sapiens
[8] = Clearance in NMRI mouse at 20 mg/kg, iv; type: ADME, organism-based; design: dose 20 mg/kg, route intravenous; settings: in vivo; summary of the method: as §1
[9] = Half life in NMRI mouse at 20 mg/kg, iv; type: ADME, organism-based; design: dose 20 mg/kg, route intravenous; settings: in vivo; summary of the method: as §1
SK-OV-3 = experiment: Cytotoxicity against human SKOV3 cells by clonogenic assay; type: functional, cell-based
[10] = AUC in NMRI mouse at 20 mg/kg, iv; type: ADME, organism-based; design: dose 20 mg/kg, route intravenous; settings: plasma; summary of the method: as §1
HCT-116 [11] = experiment: Cytotoxicity against human HCT116 cells assessed as growth inhibition after 72 hrs by WST-1 assay; type: functional, cell-based; settings: HCT-116, 72 h
A-431 = experiment: Cytotoxicity against human A431 cells by clonogenic assay; type: functional, cell-based
[12] = Apparent volume of distribution in NMRI mouse at 20 mg/kg, iv; type: ADME, organism-based; design: dose 20 mg/kg, route intravenous; settings: in vivo, read-out: Vz; summary of the method: as §1
MCF7 [13] = experiment: cells; settings: Homo sapiens
A2780 [14] = experiment: Antitumor activity against human A2780 cells xenografted in NMRI/nude mouse assessed as tumor growth inhibition at 15 mg/kg, ip bid administered for 5 days measured at day 14 relative to vehicle-treated control; type: functional; settings: route intraperitoneal
[15] = Tmax in NMRI mouse at 20 mg/kg, iv; type: ADME, organism-based; design: dose 20 mg/kg, route intravenous; settings: in vivo; summary of the method: as §1
[16] = Toxicity in ip dosed NMRI mouse assessed as body weight loss administered as bid for 5 days; type: organism-based; settings: in vivo
[17] = Cytotoxicity against human NYH cells by clonogenic assay; type: functional, cell-based
PC-3 = experiment: Cytotoxicity against human PC3 cells by clonogenic assay; type: functional, cell-based

Row | Compound | IC50 (A2780 [1]) [nM] | IC50 (MCF7 [2]) [nM] | other results
1 | N#C/N=C(\NCCCCCCS(=O)(=O)N(OCCN1CCOCC1)C1CCC1)Nc1ccncc1 | 0.049 | 0.007 | 
2 | O=C(CCCCCCNC(=S)NCc1cccnc1)N(OCCN1CCOCC1)C1CCCCC1 | 0.91 | 5.5 | IC50 [3]: 8.2 nM
3 | O=C1C(=O)C(Nc2ccncc2)C1NCCCCCS(=O)(=O)N(OCCN1CCOCC1)C1CCCCC1 (centres undefined) | 0.57 | 35.8 | IC50 [3]: 49.6 nM
4 | N#C/N=C(\NCCCCCCS(=O)(=O)N(OCCN1CCOCC1)C1CCCC1)Nc1ccncc1 | 0.0041 |  | 
5 | O=C1C(=O)C(Nc2ccncc2)C1NCCCCCC(=O)N(Cc1ccccc1)OCCN1CCOCC1 (centres undefined) | 0.68 | 23 | 
6 | O=C(NCCCCCCS(=O)(=O)N(OCCN1CCOCC1)C1CCC1)NCc1cccnc1 | 2.2 | 11 | 
7 | N#CNC(=Nc1ccncc1)NCCCCCCS(=O)(=O)NOCC1CCCCC1 | 0.16 | 3.4 | IC50 [3]: 2.4 nM
8 | O=S(=O)(CCCCCCNC(=S)Nc1ccncc1)N(OCCN1CCOCC1)C1CCCC1 | 0.16 | 0.31 | 
9 | O=C(NCCCCCCS(=O)(=O)N(OCCN1CCOCC1)C1CCCC1)NCc1cccnc1 | 0.58 | 5.8 | 
10 | O=C(CCCCCCNc1c(Nc2ccncc2)c(=O)c1=O)N(OCCN1CCOCC1)C1CCCCC1 | 0.03 |  | 
11 | N#C/N=C(\NCCCCCCS(=O)(=O)N(CCN1CCOCC1)OCc1ccccc1)Nc1ccncc1 | 0.053 | 0.63 | 
12 | O=C(NCCCCCCC(=O)N(OCCN1CCOCC1)C1CCCCC1)NCc1cccnc1 | 0.27 | 0.37 | 
13 | N#C/N=C(\NCCCCCCC(=O)N(Cc1ccccc1)OC1CCCCC1)Nc1ccncc1 | 0.055 | 1 | IC50 [3]: 38.5 nM
14 | N#C/N=C(\NCCCCCS(=O)(=O)N(OCCN1CCOCC1)C1CCCC1)Nc1ccncc1 | 0.022 | 0.041 | 
15 | O=C(/C=C/c1cccnc1)NCCCCC1CCN(C(=O)c2ccccc2)CC1 [DAPORINAD] | 1.6 | 7.4 | Cmax [4]: 14600 ng/mL; Activity (Mus musculus): Non-toxic; IC50 (HCT-116 [5]): 946 nM; MTD at 120 h [6]: < 10 mg/kg; IC50 (A2780 [7]): 5.7 nM; clearance [8]: 27 mL/min/kg; half-life [9]: 24 min; IC50 (SK-OV-3): 211 nM; AUC [10]: 12300 ng·h/mL; IC50 (HCT-116 [11]): 10.9 nM; IC50 (A-431): 6.1 nM; Vd [12]: 0.998 L/kg; IC50 (MCF7 [13]): 8.4 nM; T/C (A2780 [14]): 52%; Tmax [15]: 15 min; MTD at 120 h [16]: < 10 mg/kg; IC50 [17]: 1.5 nM; IC50 (PC-3): 3.8 nM
16 | O=C1C(=O)C(Nc2ccncc2)C1NCCCCCCS(=O)(=O)N(OCCN1CCOCC1)C1CCCC1 (centres undefined) | 0.59 | 13.7 | 
17 | N#C/N=C(\NCCCCCCCC(=O)N(Cc1ccccc1)OCCN1CCOCC1)Nc1ccncc1 | 0.01 |  | IC50 [3]: 4.4 nM
18 | O=C(NCCCCCCS(=O)(=O)N(CCN1CCOCC1)CC1CCCCC1)Nc1ccncc1 | 0.56 | 1.4 | IC50 [3]: 133 nM
19 | O=C(NCCCCCS(=O)(=O)N(OCCN1CCOCC1)C1CCC1)NCc1cccnc1 | 13 | 49 | 
20 | N#C/N=C(\NCCCCCS(=O)(=O)N(OCCN1CCOCC1)C1CCCCC1)Nc1ccncc1 | 0.011 | 0.036 | 
21 | O=C(NCCCCCS(=O)(=O)N(OCCN1CCOCC1)C1CCCCC1)NCc1cccnc1 | 4.6 | 6.5 | 
22 | O=C1C(=O)C(Nc2ccncc2)C1NCCCCCCC(=O)N(Cc1ccccc1)OCCN1CCOCC1 (centres undefined) | 0.29 | 12.3 | 
23 | C[C@@H](CCCCCN/C(=N\C#N)Nc1ccncc1)C(=O)NOC1CCCCC1 | 0.08 | 1 | 
24 | N#C/N=C(\NCCCCCCS(=O)(=O)N(CCCN1CCOCC1)C1CCC1)Nc1ccncc1 | 0.091 | 0.1 | 
